A number with no mark means an inactive call.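 How the source made its calls: active means GFP response vs DMSO above 150% with enough events counted; inconclusive means fewer than 70 events counted for a yeast strain; inactive means the rest.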

The test can be described thus: yeast TOR reporter LAP4-GFP retest – cell-based, third cherry pick, flow cytometry, confirmation (AID 504338).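 Further: ratio to plate DMSO wells so 100% equals DMSO level rather than 0%.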 As to conditions: S. cerevisiae LAP4-GFP strain, 3 h, at 10 µM, active compounds read high. The essentials: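 Assay system – yeast LAP4-GFP strain · Buffer or medium – synthetic complete medium · Times – compound exposure for 3 h at 30 °C · Technique – flow cytometric GFP fluorescence · Evaluation – median GFP fluorescence as percent of plate DMSO-well average · Benchmarks – rapamycin 400 ng/mL as positive control, DMSO wells as reference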
On the technique in general: A flow cytometer gives signals particle by particle.
Consider `CN1CCN(c2ncnc3ccc(Br)cc23)CC1`, for which the GFP response vs DMSO is 107%.
For `C/C(O)=C(\C#N)C(=O)Nc1cc(Br)ccc1Br` the value was 106%; for `CN(C)C(=O)Oc1ccc(Cl)c2cccnc12`, 106%.
For `Cc1ccc2c(c1N)C(=O)c1ccccc1C2=O` the value was 104%.
As for `CCN1CCN(c2ncnc3ccc(Br)cc23)CC1`, the GFP response vs DMSO was 108%.
`CN(C)C(=O)Oc1ccnc2cc(Cl)ccc12`: the GFP response vs DMSO was 107%.

Values taken from PubChem BioAssay AID504338 (NMMLSC, 2011).
